# Assay results taken from paper PMC7591136 (ACS biomaterials science & engineering, 2019).
# Key:
# [1] = pKa determination by UV–vis titration; type: physicochemical; conditions: neutral pH
# [2] = Partition coefficients, 1-octanol / PBS pH 7.4, shake flask; type: physicochemical; conditions: 1-octanol / PBS pH 7.4, 20 °C
# How it was run: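 Shake-flask (OECD) partitioning between 1-octanol and PBS pH 7.4 at 20 °C, run in triplicate with three different organic:aqueous volume ratios. Analyte was kept below 2.0 mM in each phase. Phases were separated by centrifugation and quantified by C-18 reverse-phase HPLC (35 °C, UV 300 nm) against 8-point standard curves (0.005–1.000 mg/mL). For the ionizable parent drug, the value is a distribution coefficient.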
# HIV-1 BaL = type: cell-based; conditions: Human immunodeficiency virus 1, BAL, TZM-bl, 48 h
# [3] = cited from earlier work
SMILES,ionized fraction [1],apparent POW (distribution coefficient) [2],IC50 (HIV-1 BaL),aqueous solubility ([3]; neutral form),reported aqueous solubility [3]
"Cc1nnc(C(=O)NC(C)(C)c2nc(C(=O)NCc3ccc(F)cc3)c(O)c(=O)n2C)o1 [RAL, raltegravir]",> 85%,2.0,4.5 ± 0.5 nM,1300 µg/mL,–
Cc1cc(C)c(Nc2ccnc(Nc3ccc(C#N)cc3)n2)c(C)c1 [dapivirine],–,–,–,–,< 10 µg/mL
O=C1Nc2ccc(Cl)cc2[C@@](C#CC2CC2)(C(F)(F)F)O1 [efavirenz],–,–,–,–,< 10 µg/mL
Cc1cccc(C)c1OCC(=O)N[C@@H](Cc1ccccc1)[C@@H](O)C[C@H](Cc1ccccc1)NC(=O)[C@H](C(C)C)N1CCCNC1=O [liponavir],–,–,–,–,< 10 µg/mL
